Laboratory results as given in ChEMBL document CHEMBL1154122, “A comprehensive study of Sansalvamide A derivatives: The structure-activity relationships of 78 derivatives in two pancreatic cancer cell lines” (2009).
Square brackets hold non-standard residues; d marks the D form. Peptide text beside a SMILES is read from it. Tic = O=C(O)[C@@H]1Cc2ccccc2CN1; NMeL = CN[C@@H](CC(C)C)C(=O)O; NMeV = CN[C@H](C(=O)O)C(C)C; Abu = CC[C@H](N)C(=O)O

Tests used:
[1] = Cytotoxicity against human PL45 cells after 56 hrs by [3H]thymidine uptake assay; format: functional
How it was run: (§1)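 Cells seeded at 2000–2500/well in DMEM with L-glutamine, 10% FBS and 1% penicillin-streptomycin. […] After 56 h, 3H-thymidine was added for 16 h more (72 h total), then cells were harvested and counted (CPM). Inhibition = 1 − CPM treated/DMSO; IC50 taken from curves, mean and SEM.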

BXPC-3 = experiment: Cytotoxicity against human BxPC3 cells after 56 hrs by [3H]thymidine uptake assay; format: functional; how it was run: as §1

SMILES | growth inhibition (GI) [1] [%] | growth inhibition (GI) (BXPC-3) [%]
CC(C)C[C@@H]1NC(=O)[C@H](CC(C)C)NC(=O)[C@@H]2Cc3ccccc3CN2C(=O)[C@H](CC(C)C)NC(=O)[C@H](C(C)C)NC1=O (cyclo(LLVL[Tic])) | 35 | 54
CC(C)C[C@@H]1NC(=O)[C@H](Cc2ccccc2)NC(=O)[C@H](CC(C)C)NC(=O)[C@H](C(C)C)NC(=O)[C@H](CCCCN)NC1=O (cyclo(FLKVL)) | 0 | 8
CC(C)C[C@@H]1NC(=O)[C@H](CC(C)C)N(C)C(=O)[C@H](Cc2ccccc2)NC(=O)[C@H](CC(C)C)N(C)C(=O)[C@H](C(C)C)N(C)C1=O (cyclo(F[NMeL]L[NMeV][NMeL])) | 0 | 0
CC[C@@H]1NC(=O)[C@H](CC(C)C)NC(=O)[C@H](CC(C)C)NC(=O)[C@H](Cc2ccccc2)NC(=O)[C@@H](CC(C)C)NC1=O (cyclo([Abu][dL]FLL)) | 23 | 34
